pIC50: −log10 of the molar value. Active and inactive are the calls of the source. The rule behind the calls is not given here.
Target: ATP-sensitive inward rectifier potassium channel 1 (Homo sapiens) (UniProt P48048)
Assay: Kir1.1 thallium flux block, concentration series – Tet-inducible ROMK cells, FluoZin2, SAR follow-up (AID 1916)
Settings: thallium flux FluoZin2 fluorescence
Outline: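 Test system: Tet-inducible ROMK-expressing cells, induced overnight in serum-free medium / Dosing: 11-point compound series in threefold dilution steps / Timing: 20 min room-temperature dye loading, 20 min compound preincubation / Technique: FluoZin2 thallium flux fluorescence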

Chain of ATP-sensitive inward rectifier potassium channel 1 (Homo sapiens) (P48048 whole entry, looked up): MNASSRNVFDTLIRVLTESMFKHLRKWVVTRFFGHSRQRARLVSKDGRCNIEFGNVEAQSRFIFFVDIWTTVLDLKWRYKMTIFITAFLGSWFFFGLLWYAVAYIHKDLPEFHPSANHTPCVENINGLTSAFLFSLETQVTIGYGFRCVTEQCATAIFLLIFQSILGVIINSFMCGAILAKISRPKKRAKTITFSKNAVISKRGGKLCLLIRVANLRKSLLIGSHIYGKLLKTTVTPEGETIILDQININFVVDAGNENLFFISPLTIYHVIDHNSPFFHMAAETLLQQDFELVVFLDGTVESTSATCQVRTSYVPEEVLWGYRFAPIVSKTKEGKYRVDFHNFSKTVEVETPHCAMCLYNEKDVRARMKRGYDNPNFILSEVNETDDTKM

Row | SMILES | pIC50 | IC50
1 | O=[N+]([O-])c1ccccc1CN1CCOCCOCCN(Cc2ccccc2[N+](=O)[O-])CCOCC1 | 5.18 | –
2 | N#Cc1ccccc1CN1CCOCCOCCN(Cc2ccccc2C#N)CCOCC1 | 5.07 | –
3 | O=[N+]([O-])c1ccc(CN2CCOCCOCCN(Cc3ccc([N+](=O)[O-])cc3)CCOCC2)cc1 | 4.85 | –
4 | COc1cc(CN2CCOCCOCCN(Cc3cc(OC)cc(OC)c3)CCOCC2)cc(OC)c1 | 4.42 | –
5 | Oc1ccccc1CN1CCOCCOCCN(Cc2ccccc2O)CCOCC1 | – | inactive
6 | COc1ccccc1CN1CCOCCOCCN(Cc2ccccc2OC)CCOCC1 | – | inactive
7 | FC(F)(F)c1cccc(CN2CCOCCOCCN(Cc3cccc(C(F)(F)F)c3)CCOCC2)c1 | 4.51 | –
8 | COC(=O)c1ccc(CN2CCOCCOCCN(Cc3ccc(C(=O)OC)cc3)CCOCC2)cc1 | 4.49 | –
9 | Cc1ccsc1CN1CCOCCOCCN(Cc2sccc2C)CCOCC1 | 4.71 | –
10 | CN(C)c1ccc(CN2CCOCCOCCN(Cc3ccc(N(C)C)cc3)CCOCC2)cc1 | – | inactive

More lines, now with the values ahead:

Row | pIC50 | IC50 | SMILES
11 | 4.61 | – | FC(F)(F)c1cc(CN2CCOCCOCCN(Cc3cc(C(F)(F)F)cc(C(F)(F)F)c3)CCOCC2)cc(C(F)(F)F)c1
12 | 4.60 | – | COc1cccc(CN2CCOCCOCCN(Cc3cccc(OC)c3)CCOCC2)c1
13 | – | inactive | COc1ccc(CN2CCOCCOCCN(Cc3ccc(OC)cc3)CCOCC2)cc1
14 | – | inactive | CC(C)c1ccc(CN2CCOCCOCCN(Cc3ccc(C(C)C)cc3)CCOCC2)cc1
15 | – | inactive | Clc1ccc(CN2CCOCCOCCN(Cc3ccc(Cl)cc3)CCOCC2)cc1
16 | 6.49 | – | N#Cc1cccc(CN2CCOCCOCCN(Cc3cccc(C#N)c3)CCOCC2)c1
17 | 4.88 | – | Cc1ccccc1CN1CCOCCOCCN(Cc2ccccc2C)CCOCC1

Same assay, conditions: thallium flux FluoZin2 fluorescence, at 1 mM (top of the series)

Row | % TPNQ activity | SMILES
18 | 43.4% | COc1ccc(CN2CCOCCOCCN(Cc3ccc(OC)nc3)CCOCC2)cn1
19 | inactive | CSc1ccc(CN2CCOCCOCCN(Cc3ccc(SC)cc3)CCOCC2)cc1
20 | 14.7% | N#Cc1cc(CN2CCOCCOCCN(Cc3ccc(F)c(C#N)c3)CCOCC2)ccc1F

Source: PubChem BioAssay AID1916 (Vanderbilt High Throughput Screening Facility, 2009)
